Compound activity from PubChem BioAssay.
Sampled rows, rich in hits. Any-hit rate of the full collection: about 2.3%.
Cneo AK release = Cryptococcus neoformans lysis via adenylate kinase release; C. neoformans lysis, adenylate kinase release luminescence, 4 h; normalised: neutral wells 0, clomiphene wells 100; lysis activity, % at 15 µM; 0.2% of 360,000 active; AID 651654;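 active = mean lysis activity across replicates of at least 80%, whatever share of replicates individually reach that level; inactive = mean lysis activity below 80%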
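Schedule: static 4 h at 37 °C with compound, 1 h detection; system: C. neoformans cells; benchmarks: Clomiphene as positive control; buffer or medium: fresh YPD medium; measure: luminescence rise reflecting yeast cell lysis; measured by: luminescent adenylate kinase detection reagent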
DENV2 CPE rescue = protects cells from dengue virus 2 cytopathic effect; CPE inhibition, % at 9.99 µM; 1.7% of 350,000 active; DENV2-infected cells, cytopathic effect rescue, plate reader; in the data active = CPE inhibition above about 20%, passing the limit was not always enough; inconclusive = no clear call, values can overlap the other calls; tested in BHK-21 cells;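 also: 0% = median of neutral control wells and 100% = median of positive control wells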
ERp5 inh = ERp5 (human) disulfide isomerase inhibition. Q15084. ERp5 insulin aggregation, absorbance 650 nm, 90 min. inhibition, % at 9.99 µM. 0.05% of 350,000 active. AID 651711;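 active = mean replicate inhibition above about 25%, with every replicate also reaching it, limit read from the data, passing the limit was not always enough; inconclusive = only one of those two criteria met; inactive = neither criterion met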
PDI inh = blocks human protein disulfide isomerase activity. P07237. PDI insulin aggregation turbidity, A650, 90 min. inhibition, % at 10 µM. 0.052% of 350,000 active;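 active = mean inhibition across replicates of 30% or more, whatever share of single replicates reach that level; inconclusive = mean inhibition below 30% while every single replicate reaches 30%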
Target sequence (P07237 whole entry, looked up): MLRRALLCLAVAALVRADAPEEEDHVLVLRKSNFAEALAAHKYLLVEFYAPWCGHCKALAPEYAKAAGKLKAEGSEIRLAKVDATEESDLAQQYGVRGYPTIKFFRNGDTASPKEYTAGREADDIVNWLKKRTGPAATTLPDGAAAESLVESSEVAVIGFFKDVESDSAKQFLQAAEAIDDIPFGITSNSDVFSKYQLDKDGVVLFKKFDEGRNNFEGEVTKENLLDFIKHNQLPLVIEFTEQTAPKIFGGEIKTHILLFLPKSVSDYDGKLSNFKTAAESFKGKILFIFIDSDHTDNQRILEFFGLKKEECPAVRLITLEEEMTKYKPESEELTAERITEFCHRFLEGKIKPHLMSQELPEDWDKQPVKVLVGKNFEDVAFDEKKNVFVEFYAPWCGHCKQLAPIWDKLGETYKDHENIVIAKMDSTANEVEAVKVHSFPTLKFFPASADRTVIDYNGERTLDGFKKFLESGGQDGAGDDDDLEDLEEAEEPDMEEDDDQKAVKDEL
F508del corr = CFTR F508del correction in bronchial cells; CFBE cells, YFP halide quenching; stimulated with forskolin plus potentiator P3; % fluorescence drop versus neutral controls; 0.36% of 350,000 active; AID 720511; activity (quench increase), % at 7.58 µM;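 active = mean added fluorescence quench of at least 8% versus neutral control, with both replicates also reaching 8%; inconclusive = only one of the mean or replicate conditions met; inactive = mean below 8% and not both replicates reaching 8%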;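 also: cells transiently co-express mutant CFTR-F508del with the halide-sensitive YFP; corrector assay measuring rescue of mutant channel to the surface after 24 h compound exposure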
C2C12 statin = suppression of simvastatin myotoxicity; C2C12 myotubes + simvastatin, ATP luminescence, 48 h; scaled: DMSO 0, geranylgeraniol control 100; rescue of ATP level, % at 7.49 µM; 0.78% of 330,000 active; AID 602340;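 active = mean ATP rescue above about 67%, or every replicate alone reaching that limit, limit read from the data, passing the limit was not always enough; inconclusive = no clear call, values can overlap the other calls; inactive = mean under the limit and some replicate under it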;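 also: myotubes were challenged with 10 µM simvastatin during compound exposure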
The depositor's hits bear a star; u = inconclusive; x = no result shown; ! = not active in a repeat.

SMILES | Cneo AK release | DENV2 CPE rescue | ERp5 inh | PDI inh | F508del corr | C2C12 statin
Cc1ccc(S(=O)(=O)Nc2ccc3c(c2)C(=O)N([C@H](C)CO)C[C@@H](C)[C@H](CN(C)C(=O)Nc2ccc(F)cc2)OCCCC[C@H](C)O3)cc1 | 0 | 3 | 0 | x | -6 | x
O=C(C[C@@H]1CC[C@H]2[C@@H](COC[C@@H](O)CN2Cc2cccc(-c3ccncc3)c2)O1)N1CCCCC1 | 57 | 29* | -16 | x | 0 | -10
CCCCn1nnnc1C1(C)CCC(=O)N1Cc1ccc(OC)cc1 (stereo not given) | x | 12 | 0 | x | -4 | x
COc1ccccc1CNC(=O)[C@@H](NC(=O)C1CCN(C(=O)[C@@H]2CCCN2C(=O)OC(C)(C)C)CC1)C(C)C | -2 | 61* | -1 | x | -2 | 0
C[C@H](CO)N1C[C@H](C)[C@@H](CN(C)S(=O)(=O)c2ccccc2)OCCCC[C@H](C)Oc2ccc(NS(C)(=O)=O)cc2C1=O | 1 | -4 | 2 | x | 2 | 5
COc1ccc(NC(=O)N(C)C[C@@H]2OCCCC[C@H](C)Oc3ccc(NS(C)(=O)=O)cc3C(=O)N([C@@H](C)CO)C[C@H]2C)cc1 | x | 3 | 0 | x | -5 | x
CC(c1ccco1)N(C(=O)Nc1ccc(Cl)cc1)c1ccccn1 (stereo not given) | -3 | x | x | 10 | x | 124*
O=C(C[C@H]1CC[C@@H]2[C@H](COC[C@@H](O)CN2C(=O)c2ccccc2)O1)Nc1ccccc1 | -1 | 8 | 2 | x | -3 | 0
CCC(=O)N1[C@H](CO)[C@@H](c2ccc(C3=CCCC3)cc2)[C@@H]1CNC(=O)CN(C)C | 1 | -3 | x | x | 2 | 7
O=C(C[C@@H]1CC[C@H]2[C@@H](COC[C@@H](O)CN2Cc2cccc(C(F)(F)F)c2)O1)NCCc1ccccc1 | 0 | 26* | -21 | x | 1 | 25
CCS(=O)(=O)Nc1ccc2c(c1)C(=O)N(C)C[C@H](OC)[C@H](C)CN(C(C)=O)[C@H](C)CO2 | 54 | 24* | 0 | x | 0 | 1
COC(=O)[C@H]1[C@H](CO)[C@H]2Cn3c(ccc(/C=C/c4ccccc4)c3=O)[C@H]2N1C(=O)CC1CC1 | x | x | x | x | -1 | -23
CC(C)OC(=O)c1ccc(NCc2cc(O)ccc2O)cc1 | x | 51* | -11 | -2 | -2 | x
O=C(COCc1ccccc1)N[C@@H]1c2ccccc2CC[C@H]1OCc1ccccc1 | -3 | -2 | -4 | 4 | -6 | 4
C[C@@H]1CN([C@@H](C)CO)C(=O)c2c(c3ccccc3n2C)-c2ccccc2CO[C@H]1CN(C)Cc1cccc(O)c1 | x | 25* | x | x | 2 | x
CCNC(=O)Nc1ccc2c(c1)C(=O)N(C)[C@H]1CC[C@H](CC(=O)Nc3ccccc3OC)O[C@@H]1CO2 | x | 6 | 10 | x | -1 | x
CCOc1cc(/C=N/NC(=O)CCCC(=O)NC2CCCCC2)ccc1O | 102* | 9 | -2 | 3 | x | x
C[C@@H]1CN([C@@H](C)CO)C(=O)c2cc(NS(=O)(=O)c3ccccc3)ccc2O[C@H]1CN(C)C(=O)NC1CCCCC1 | 112* | 3 | 0 | x | -4 | 8
C[C@@H]1CN([C@H](C)CO)C(=O)c2cc(-c3ccc(F)cc3)cnc2O[C@H]1CN(C)CC1CCCCC1 | 106* | -1 | 1 | x | -3 | -36
C[C@@H]1CCCCO[C@@H](CN(C)C(=O)C2CCCCC2)[C@H](C)CN([C@@H](C)CO)C(=O)c2cc(NC(=O)Nc3ccc(F)cc3)ccc2O1 | 3 | 25* | 3 | x | 0 | x
Cn1cnc(S(=O)(=O)N2C[C@H](O)COC[C@@H]3O[C@@H](CC(=O)NC4CCCC4)CC[C@H]32)c1 | -1 | 59* | 2 | x | -4 | 0
C[C@H]1CN([C@@H](C)CO)C(=O)Cc2cc(NC(=O)CCN3CCOCC3)ccc2O[C@@H]1CN(C)Cc1ccc(-c2ccccc2)cc1 | x | -8 | -3 | x | 3 | 13
CCC(=O)N1CC2(C1)[C@H](c1ccccc1)[C@@H](CO)N2C(=O)c1cccnc1 | x | 0 | -3 | x | -1 | x
O=C(N[C@H]1CC[C@H](CCNS(=O)(=O)c2ccc(Cl)cc2)O[C@H]1CO)c1ccccn1 | 30 | 60* | 3 | x | 0 | -11
CCOc1ccc2nc(NC(=O)CN3CCN(CC)CC3)sc2c1 | 10 | 44* | 4 | 8 | 1 | -4
SMILES | Cneo AK release | DENV2 CPE rescue | ERp5 inh | PDI inh | F508del corr | C2C12 statin
C[C@@H]1CN([C@H](C)CO)S(=O)(=O)c2ccc(Br)cc2O[C@H]1CN(C)S(=O)(=O)c1ccccc1 | -1 | -5 | -4 | x | -1 | -7
CCc1csc(N2[C@@H](C#N)[C@@H](c3ccccc3C3=CCCC3)[C@@H]2CO)n1 | x | -12 | 0 | x | 2 | x
CCN1C(=O)[C@H]2[C@H]3CN=C(SCc4ccc(Cl)cc4)N3[C@@](Cc3ccccc3)(C(=O)OC)[C@H]2C1=O | 1 | 17 | 0 | 5 | 3 | -14
Cc1ccc(S(=O)(=O)N[C@H]2CC[C@H](CCNC(=O)Nc3ccc(Cl)cc3)O[C@@H]2CO)cc1 | -8 | -4 | -3 | x | 1 | -3
COc1ccc(NC(=O)NNS(=O)(=O)c2cc(C)ccc2C)cc1OC | 0 | 2 | 2 | -3 | 1 | x
Cc1ccc(S(=O)(=O)N(C)C[C@H]2Oc3c(NC(=O)Nc4ccccc4)cccc3C(=O)N([C@@H](C)CO)C[C@H]2C)cc1 | -5 | 4 | 9 | x | -2 | 123*
CC[C@]12c3[nH]c4cc(-c5ccco5)ccc4c3CCN1C(=O)[C@@H](CC(=O)NC(C)(C)C)C[C@@H]2C(=O)N1CCN(C(=O)C2CC2)CC1 | 2 | 43* | -2 | 25 | 0 | -7
COC(=O)c1ccc(=O)c2nc3/c(=C/O)c(O)cc(=O)c3[nH]c12 | -1 | 42* | 5 | x | -1 | 12
CN(C)C(=O)CSc1nnc([C@H](Cc2ccccc2)NC(=O)OC(C)(C)C)o1 | 0 | -1 | 3 | 11 | -3 | 6
CC(C)NC(=O)N(C)C[C@H]1OCc2cn(nn2)CCCC(=O)N([C@@H](C)CO)C[C@@H]1C | -1 | 32* | -5 | x | -1 | 13
